Assay outcomes deposited in PubChem by several laboratories.
Yeast growth inh: growth inhibitors of yeast BB579 in restrictive medium, primary screen, yeast lifespan-shortening project, S. cerevisiae; inhibition, % at 10 µM; 0.51% of 140,000 active; OD615, 48 h;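 active means inhibition above a set limit, 3 SD over the mean compound inhibition, cut at about 44% in these data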
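Test system: Saccharomyces cerevisiae DeaD strain BB579, replicative lifespan model yeast | Buffer or medium: Restrictive CSMM-D medium | Doses: One dose, 10 µM compound with 0.25% DMSO | Incubation: 48 h exposure, 30 °C | Detection: Culture absorbance at 615 nm | Control set: Amphotericin B at 10 µg/mL as positive control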
TbHK1 inh: Trypanosoma brucei hexokinase 1 inhibitors, primary screen, biochemical, G6PDH-coupled NADH absorbance, MLSCN library; hexokinase 1 [Trypanosoma brucei]; AID 1430, 2008; inhibition, % at 10 µM; recombinant TbHK1, G6PDH-coupled NADH A340; 0.11% of 220,000 active;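 active means inhibition of 50% or more in the single-dose primary screen; inactive means inhibition below 50%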
p47phox inh: p47phox/p22phox peptide binding inhibitors, primary screen, biochemical, uHTS, NADPH oxidase regulatory subunit. Neutrophil cytosol factor 1 (Homo sapiens), P14598. fluorescence polarization, 2 h. inhibition, % at 24.7 µM. 0.53% of 220,000 active. AID 1274, 2008;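 active means inhibition above about 30%, limit read from the data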;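 further: 0% = p47phox with labelled peptide and 100% = labelled peptide alone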
Target sequence (P14598 whole entry, looked up): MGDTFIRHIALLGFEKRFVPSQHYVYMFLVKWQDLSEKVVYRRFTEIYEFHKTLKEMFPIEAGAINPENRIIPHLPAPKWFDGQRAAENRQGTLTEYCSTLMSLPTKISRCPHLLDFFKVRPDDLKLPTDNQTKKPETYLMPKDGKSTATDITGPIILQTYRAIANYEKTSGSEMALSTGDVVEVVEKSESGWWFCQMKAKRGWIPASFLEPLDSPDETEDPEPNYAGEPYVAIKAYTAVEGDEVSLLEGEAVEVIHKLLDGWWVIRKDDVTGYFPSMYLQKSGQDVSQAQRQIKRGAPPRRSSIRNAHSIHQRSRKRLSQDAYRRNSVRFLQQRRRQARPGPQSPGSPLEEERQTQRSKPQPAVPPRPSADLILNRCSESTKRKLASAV
Yeast lifespan up: compounds extending yeast replicative lifespan, primary screen, S. cerevisiae, OD615; S. cerevisiae growth with nicotinamide; deaD strain in restrictive glucose medium; inhibition of the nicotinamide effect, % at 10 µM; 0.68% of 130,000 active;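 active means inhibition above a set limit, placed 3 SD over the median of all compounds, cut at about 26% in these data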;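 further: 0% = nicotinamide-treated wells and 100% = cells grown without nicotinamide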
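Measured by: optical density (absorbance) at 615 nm; System: modified budding yeast, DeaD strain; Medium: restrictive CSMM-D dextrose medium; Timing: 4 h preincubation then 48 h treatment at 30 °C.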
RBBP9 inh: human RBBP9 inhibitors, primary screen, biochemical, fluorescence polarization, FP-Rh probe, HTS. Serine hydrolase RBBP9 (Homo sapiens), O75884. recombinant RBBP9. inhibition, % at 7.94 µM. 0.2% of 220,000 active. AID 1515, 2009;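 active means inhibition above the campaign mean of all tested compounds plus 3 SD, cut at about 14% in these data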;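 further: plate controls were DMSO wells with RBBP9 for no effect and wells lacking RBBP9 protein for full effect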
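Controls: DMSO-treated enzyme wells and wells lacking RBBP9 | Material: RBBP9 protein | Technique: Fluorescence polarization | Replication: Single well per compound, no replicates | Buffer or medium: Tris-NaCl-Pluronic buffer, pH 8.0 | Timing: 30 min compound preincubation, 45 min probe labeling, 25 °C | Read-out basis: Percent inhibition from mP, scaled between DMSO and no-protein wells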
sdo1 growth: growth rescue of sdo1-depleted yeast, primary screen, S. cerevisiae, bone marrow failure model; S. cerevisiae sdo1-depleted JHY4D growth rescue, OD600 30 h; stronger effect = higher value; pdr5 snq2 efflux-pump mutant strain; z-score at 10 µM; 0.21% of 140,000 active; AID 817, 2007;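 active means z-score above 3 at both the 24 hr and the 30 hr optical density reads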;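 further: z-score against mean and SD of all compound wells on the same plate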
* marks the source's active call; other numbers are inactive results; . = not tested or not shown; + = active, no number. Only some compounds are listed: those with a hit (about 1.6% of all), similar ones and a draw of the others.

SMILES	Yeast growth inh	TbHK1 inh	p47phox inh	Yeast lifespan up	RBBP9 inh	sdo1 growth
O=C(CN1C(=O)c2ccccc2C1=O)NCC1CCCO1 (stereo not drawn)	-35	2	0	-4	-6	0.2
S=C1SCN(Cc2ccccn2)CN1Cc1ccco1	52*	-1	-15	22	-2	-1.7
Cc1ccc(S(=O)(=O)O/N=C2\CCCc3ccccc32)cc1	-12	1	46*	-4	4	1.6
CCN1CCN(Cc2ccc(NC(=O)c3cc(NC(=O)c4cncc(-c5ccc(C#N)cc5)c4)cc(OC)c3)cc2C(F)(F)F)CC1	.	-24	69*	.	.	.
CCOC(=O)C1=C(O)CSC1=Nc1ccc(Cl)cc1	-16	2	+	11	-5	0.43
COc1cc(OC)cc(C(=O)/C=C2\Sc3ccccc3N2C)c1	.	-6	1	.	-6	.
CSc1cccc(NC(=O)CCC(=O)O)c1	-42	-1	71*	3	-2	-0.39
CCc1nc(C)cc2c1sc1ccccc12	.	-17	1	.	0	.
CC(C)(C(=O)Nc1nccs1)c1ccccc1	.	-1	-3	.	2	.
CCC1(c2ccc(Cl)cc2)NC(=S)N(c2ccc(C)cc2)N1 (stereo not drawn)	-52	0	-13	-3	7	-1.2
CCOC(=O)CS(=O)(=O)c1nc(-c2ccccc2)cc(C(F)(F)F)n1	-45	9	0	.	-9	-1.5
COc1ccc(CN2C=C3C(=O)C(C)(OC(=O)C4CCCC4)C(=O)C=C3C=C2c2ccsc2)cc1 (stereo not drawn)	.	-13	-7	.	.	.
O=C1CCC(=O)N1c1nc2nc(-c3ccccc3)cc(=O)n2[nH]1	-11	-4	-4	0	0	-0.02
Cc1ccc(Sc2ncnc3onc(C)c23)c(C)c1	.	3	-6	.	-6	.
CCOC(=O)c1ccc(-n2[nH]c(-c3ccccc3)cc2=O)cc1	97*	-22	-10	-18	-2	-0.75
O=C1ON=C(c2ccccc2)/C1=C/c1ccc(-c2ccccc2[N+](=O)[O-])o1	22	29	142*	42*	3	-1.2
CCc1cc2c(C)cc(=O)oc2cc1Oc1ncccc1[N+](=O)[O-]	.	4	4	.	-14	.
CN(C)Cc1cc(O)c(CN(C)C)cc1O	.	4	37*	.	7	.
COc1ccccc1NC(=O)c1cc2c(s1)-c1ccccc1S(=O)(=O)C2	.	-33	20	.	-27	.
COc1ccc(NC2c3ccccc3C(=O)N2c2ccccn2)cc1 (stereo not drawn)	.	1	-14	.	-6	.
COC(=O)c1sc(N2C(=O)c3oc4ccccc4c(=O)c3C2c2cccs2)nc1C (stereo not drawn)	-22	-13	49*	-5	-1	-1.4
CC(C(=O)NC(C)(C)C)N(Cc1cccs1)C(=O)CCN1CCc2ccccc21 (stereo not drawn)	.	-2	-16	.	-5	.
O=C(Nc1cccc(Cl)c1)c1ccc2c(=O)n3c(nc2c1)CCCCC3	-39	-1	-1	59*	-6	-2.2
CC(CCc1ccccc1)NCC#N (stereo not drawn)	.	-5	-26	.	0	.
CCOCCCNC(=O)C(NC(=O)c1ccc(NC(C)=O)cc1)c1ccc(C)cc1 (stereo not drawn)	-34	-4	-7	6	-6	0.58
Nc1cc(Nc2ccc(Br)cc2)nc(N)n1	.	-2	-22	.	1	.
OCCCCNc1cccc2ccccc12	-62	-4	42*	-22	2	0.06
O=C(N/N=C1/C(=O)c2cccc3cccc1c23)c1ccc(Cl)cc1	-45	-19	48*	-23	-2	-2.1
